Source: PubChem (several laboratories)
Shown are actives, neighbours in structure and some others; about 2.1% of the full set was active somewhere.
MC4R ag barr = agonists of human melanocortin 4 receptor (MC4R) beta-arrestin; P32245; U2OS MC4R beta-arrestin complementation, luminescence; percent of melanotan II response, DMSO zero; activation, % at 8.9 µM; 0.98% of 360,000 active;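 active = activation above a per-plate cutoff, the mean activation of sample wells on that plate plus 3 SD, cut at about 8% in these data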
Target sequence (P32245 whole entry, looked up): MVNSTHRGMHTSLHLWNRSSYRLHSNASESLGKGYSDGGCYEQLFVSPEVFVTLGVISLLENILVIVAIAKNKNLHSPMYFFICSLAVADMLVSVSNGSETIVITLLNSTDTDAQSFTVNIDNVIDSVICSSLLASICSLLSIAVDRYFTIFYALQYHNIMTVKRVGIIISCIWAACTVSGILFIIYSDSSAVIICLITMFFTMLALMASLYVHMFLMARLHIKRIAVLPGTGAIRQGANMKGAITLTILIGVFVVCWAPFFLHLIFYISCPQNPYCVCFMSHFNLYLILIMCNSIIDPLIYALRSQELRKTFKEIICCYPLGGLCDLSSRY
CFTR F508del cor = CFTR F508del correction in bronchial cells; CFBE cells, YFP halide quenching; stimulated with forskolin plus potentiator P3; % fluorescence drop versus neutral controls; activity (quench increase), % at 7.58 µM; 0.36% of 350,000 active;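 active = mean added fluorescence quench of at least 8% versus neutral control, with both replicates also reaching 8%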;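 also: cells transiently co-express mutant CFTR-F508del with the halide-sensitive YFP; corrector assay measuring rescue of mutant channel to the surface after 24 h compound exposure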
SMARCA2 activ = increases SMARCA2 function in MMTV reporter cells; MG213 cells, MMTV-luciferase reporter, dexamethasone, overnight; activation, % at 9.1 µM; 1% of 370,000 active; in the data active = activation above about 7.8%;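 also: 0% = vehicle wells and 100% = reference activator wells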
MC4R antagonist = human MC4R antagonism in cAMP assay. P32245. MC4R-expressing cells, MTII-stimulated cAMP, LANCE TR-FRET. inhibition, % at 6.5 µM. 0.48% of 360,000 active. AID 540295;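 active = inhibition above its plate's cutoff, the mean of tested wells on that plate plus 3 SD, cut at about 29% in these data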;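 also: 0% = Melanotan II alone and 100% = Melanotan II plus saturating MCL0020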
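Material: U2OS-MC4R stable cell line | Reagent: Melanotan II challenge after compound preincubation | Doses: One concentration, 6.5 µM nominal | Incubation: 30-min compound preincubation, 1-h Melanotan II challenge, 1-h detection, room temperature | Signal: TR-FRET cAMP assay | Replicates: One well per compound, no replicates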
cAMP nonselect = U2OS forskolin cAMP inhibition counter-screen | shares compounds with MC4R antagonist | parental U2OS, LANCE TR-FRET | inhibition, % at 6.5 µM | 26% of 1,600 active | AID 602193;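 active = mean inhibition over triplicates above the low-control well mean plus 3 SD, set per campaign, cut at about 13% in these data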;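 also: signal is single emission at 671 nm which falls as cellular cAMP rises; 0% = forskolin-stimulated wells and 100% = buffer without forskolin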
MC4R cAMP antag = human MC4R cAMP antagonism confirmation. shares compounds with MC4R antagonist. MC4R-expressing cells, MTII-stimulated cAMP, TR-FRET. inhibition, % at 6.5 µM. 27% of 1,600 active. AID 602195; in the data active = inhibition above about 29%;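 also: 0% = agonist stimulated wells alone and 100% = agonist stimulated wells plus saturating reference antagonist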
Starred values were filed as active, the others as inactive; nt = not tested or not shown.

SMILES | MC4R ag barr | CFTR F508del cor | SMARCA2 activ | MC4R antagonist | cAMP nonselect | MC4R cAMP antag
COCCN(Cc1cc2cc(C)ccc2n2nnnc12)C(=S)Nc1cccc(C)c1 | -1 | 3 | 1 | 5 | nt | nt
O=C(COc1cccc2c1CCNC2=O)Nc1ccc(Cl)cc1 | -4 | 1 | -5 | 29* | 5 | 0
COc1cc(-c2cnc3c(NC=O)cc(-c4ccccc4)cn23)cc(OC)c1OC | 5 | 3 | -2 | -54 | nt | nt
Cc1cc(C(=O)COc2cc(F)ccc2[N+](=O)[O-])c(C)n1C1CC1 | -1 | -1 | 0 | 29* | 19* | 48*
C[C@@H]1CCCCO[C@@H](CN(C)C)[C@@H](C)CN([C@@H](C)CO)C(=O)c2cc(NS(=O)(=O)c3ccccc3)ccc2O1 | nt | -1 | nt | nt | nt | nt
C[C@@H]1CN([C@@H](C)CO)C(=O)c2cccc(NS(=O)(=O)c3cn(C)cn3)c2O[C@H]1CN(C)C(=O)Nc1ccc(C(F)(F)F)cc1 | nt | -2 | nt | nt | nt | nt
CCCC1=NN2C(=N)/C(=C\c3cc(C)n(-c4cc(C)cc(C)c4)c3C)C(=O)N=C2S1 | 2 | nt | 6 | 30* | -1 | -20
CCCCNc1c(-c2cccc(-c3ccc(OC)cc3)c2)nc2ccc(C)cn12 | 3 | 1 | 2 | 40* | 15* | 41*
COc1ccc(Cl)cc1NC(=S)Nc1ccccc1C | 0 | 1 | 4 | 29* | -2 | -2
CCOC(=O)c1c(NC(=S)Nc2ccccc2)sc2c1CC(C)(C)SC2 | -4 | 7 | 1 | 35* | 2 | 16
Cc1ccccc1C(=O)Nc1ccccc1N1CCCCC1 | 8 | 2 | 4 | 35* | 1 | -2
C[C@H](CO)N1C[C@H](C)[C@H](CN(C)S(C)(=O)=O)Oc2ccc(NC(=O)C3CCCCC3)cc2C1=O | nt | -2 | nt | nt | nt | nt
COCCN(CCOC)S(=O)(=O)c1ccc(C(=O)Nc2ccc(S(=O)(=O)Nc3nccc(C)n3)cc2)cc1 | -2 | 2 | 0 | 30* | -4 | -16
Cc1noc(C)c1NC(=O)N(C)C[C@@H]1OCCCC[C@@H](C)Oc2ccc(NC(=O)CCC(F)(F)F)cc2C(=O)N([C@H](C)CO)C[C@H]1C | nt | 0 | nt | nt | nt | nt
Cc1ccc(-c2nn(-c3ccccc3)cc2NC(=O)CCl)cc1 | 2 | -2 | 3 | 37* | 10 | 41*
CCOCCCNC(=O)c1ccccc1OC1CCN(S(C)(=O)=O)CC1 | -2 | 0 | 5 | 3 | nt | nt
CCOC(=O)C(C)(C)NS(=O)(=O)c1ccc(Cl)c([N+](=O)[O-])c1 | -2 | nt | -2 | 40* | 21* | 35*
COc1ccc(C[C@@H]2OC3(C=CC(=O)C=C3)O[C@H]2Cc2ccc(OC)cc2)cc1 | -3 | nt | nt | 60* | 35* | 34*
CCCN(CC(=O)Nc1ccccc1Br)CC(=O)Nc1ccc(F)c(F)c1F | 0 | nt | -2 | 6 | nt | nt
CCCN(C(=O)c1cccc(S(=O)(=O)N2CCCc3ccccc32)c1)C1CCS(=O)(=O)C1 (configuration not stated) | -4 | 2 | 0 | 6 | nt | nt
O=C(c1c(F)cccc1F)N1CCC(n2nnc3cc(C(F)(F)F)ccc32)CC1 | 0 | 2 | -2 | 31* | -1 | -2
Cc1noc(C)c1S(=O)(=O)Nc1ccc2c(c1)C(=O)N([C@@H](C)CO)C[C@@H](C)[C@H](CN(C)C(=O)C1CCCCC1)OCCCC[C@@H](C)O2 | nt | -1 | nt | nt | nt | nt
CC#CC(=O)N1CCC(n2nccc2NC(=O)CCc2ccccc2)CC1 | 0 | 1 | 5 | -1 | nt | nt
Nc1nc(Sc2ccc(C(F)(F)F)cn2)n[nH]1 | -2 | -4 | -3 | 30* | -6 | -20
CC(C)CC#Cc1ccc([C@H]2[C@H](CO)N3C(=O)CN(C(=O)c4ccc5c(c4)OCO5)C[C@@H]23)cc1 | nt | -1 | nt | nt | nt | nt
COc1cccc(-c2cnc3c(NC=O)cc(-c4cc(C)c(O)c(C)c4)cn23)c1 | 8 | 4 | 2 | 2 | nt | nt
Cc1noc(C)c1NC(=O)Nc1ccc2c(c1)C(=O)N([C@H](C)CO)C[C@H](C)[C@@H](CN(C)Cc1ccccc1)OCCCC[C@H](C)O2 | nt | -1 | nt | nt | nt | nt
COc1ccc2sc(-c3ccc(N(C)C)cc3)c(C#Cc3cncn3C)c2c1 | 5 | -1 | 1 | 38* | -1 | 37*
O=C(CCNC(=O)c1ccc([N+](=O)[O-])cc1)Nc1ccc(F)c(F)c1F | -1 | 1 | 2 | 32* | 1 | 4
Cc1c(NC(=S)N/C(=N/S(=O)(=O)c2ccccc2)c2ccccc2)c(=O)n(-c2ccccc2)n1C | 0 | 1 | -3 | 30* | -1 | -1
